Reference: publication PMC2847389 (ACS nano, 2010)

Test: Circulation retention / AuNP probe clearance in vivo
Set-up: species or system athymic nude mice
Conditions: i.v., within the first hour, normalised to 1 min post-injection, n = 5
Procedure, shortened: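 Male Nu/nu mice, 6-8 weeks old, anaesthetised with Avertin (240 mg/kg i.p.). Dosed i.v. by tail vein with 1 mg probe in 100 μl water, or the equivalent dye-labeled peptide in sterile water. Serum was taken at each time point after euthanasia. 100 μl serum was incubated with DTT (~286 mM final) for 16 h at RT. Q670 read at 644/670 nm. Mean ± s.d., n = 5.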

% of initial administered amount removed from serum: more than 90%
Substance: Q670 (or BHQ2)-(His-Ser-Ser-Lys-Leu-Gln)-Cys [uncomplexed peptide]
